Results of several laboratories.
Each line is one published result; the experiments were not run side by side.
FLT3 K663Q: Receptor-type tyrosine-protein kinase FLT3 (FLT3, Homo sapiens, UniProt P36888, K663Q)
FLT3 R834Q: Receptor-type tyrosine-protein kinase FLT3 (FLT3, Homo sapiens, UniProt P36888, R834Q)
FLT3 D835V/ITD: Receptor-type tyrosine-protein kinase FLT3 (FLT3, Homo sapiens, UniProt P36888, D835V/ITD)
FLT3: Receptor-type tyrosine-protein kinase FLT3 (FLT3, Homo sapiens, UniProt P36888)
FLT3 D835Y: Receptor-type tyrosine-protein kinase FLT3 (FLT3, Homo sapiens, UniProt P36888, D835Y)
FLT3 autoinhibited: Receptor-type tyrosine-protein kinase FLT3, autoinhibited (FLT3, Homo sapiens, UniProt P36888)
FLT3 N841I: Receptor-type tyrosine-protein kinase FLT3 (FLT3, Homo sapiens, UniProt P36888, N841I)
FLT3 D835V: Receptor-type tyrosine-protein kinase FLT3 (FLT3, Homo sapiens, UniProt P36888, D835V)
FLT3 ITD: Receptor-type tyrosine-protein kinase FLT3 (FLT3, Homo sapiens, UniProt P36888, ITD)

With COc1cnc(Nc2cccc(S(N)(=O)=O)c2)nc1N1CCN(c2ccccc2)CC1 the remaining binding was 36% (FLT3 K663Q; binding, competition with immobilised ligand; 1 µM).
NS(=O)(=O)c1cc(NC(=O)Cc2ccccc2)ccc1Oc1cccc(Cl)c1 gave a remaining binding of 99% (FLT3 K663Q; cell-free assay, competition with immobilised ligand; 1 µM).
The remaining binding of CN(c1nccc(-c2cnn3ncccc23)n1)C1CC1 is reported as 100% (FLT3 R834Q; binding; 1 µM).
The remaining binding of CN(C)C(=O)Cn1cc(-c2nc(C3(c4ccc(-c5cnc(N)nc5)cc4)CC3)no2)cn1 is reported as 89% (FLT3 D835V/ITD; cell-free assay, competition with immobilised ligand; 1 µM).
C[C@@H](c1ccc(-n2cnc3c(N)ncnc32)cc1)N1CCc2nn(C)c(Cc3ccccc3)c2C1=O has a remaining binding of 100% (FLT3; binding, competition with immobilised ligand; 0.1 µM).
For Cc1cnc(Nc2ccc(C(=O)N3CCC(N4CCCC4)CC3)cc2)nc1-c1cc2ccccc2s1, the remaining binding was 3.6% (FLT3 D835Y; binding, competition with immobilised ligand; 1 µM).
The remaining binding of COc1ncc2cc3ccccc3nc2c1C#N is reported as 100% (FLT3 autoinhibited; cell-free assay, competition with immobilised ligand; 5 µM).
The remaining binding of COc1ccnn2ncc(-c3ccnc(N(C)C)n3)c12 is reported as 87% (FLT3 R834Q; binding; 1 µM).
For CO[C@@H](C)c1c(Nc2ccc([C@H](N(C)C(=O)C3CCS(=O)(=O)CC3)C(F)(F)F)cc2)cnc2cc(Cl)nn12, the remaining binding was 100% (FLT3 K663Q; cell-free assay, competition with immobilised ligand; 1 µM).
C[C@@H]1CCN(c2nccc(-c3cnn4ncccc34)n2)C1 gave a remaining binding of 78% (FLT3 autoinhibited; binding; 1 µM).
For Nc1ncc2c(n1)-c1c([nH]c3ccc(C#CC4CC4)cc13)CCCC2, the remaining binding was 89% (FLT3 D835Y; binding, competition with immobilised ligand; 1 µM).
For COc1cnc(Nc2cccc(S(N)(=O)=O)c2)nc1N1CCN(c2ccccc2)C(=O)C1, the remaining binding was 66% (FLT3 D835Y; binding, competition with immobilised ligand; 1 µM).
The remaining binding of Cc1cnn2ncc(-c3ccnc(N(C)C)n3)c2c1 is reported as 100% (FLT3 N841I; binding; 1 µM).
CC(C)CC(=O)N1CCc2nc(-c3ccc(Br)cc3)nc(N(C)Cc3ccccc3)c2C1 gave a remaining binding of 100% (FLT3 K663Q; cell-free assay, competition with immobilised ligand; 0.1 µM).
CCN1CCN(Cc2ccc(C(=O)Nc3ccc(C)c(Oc4ccc5c(c4)CC(=O)N5)c3)cc2C(F)(F)F)CC1 has a remaining binding of 45% (FLT3 K663Q; binding, competition with immobilised ligand; 1 µM).
The remaining binding of O=C(Nc1c[nH]nc1C(=O)NC1CCNCC1)c1cc(F)cc(F)c1 is reported as 85% (FLT3 autoinhibited; binding, competition with immobilised ligand; 1 µM).
With CN(C)C(=O)Cn1cc(-c2nc([C@@](C)(c3ccc(-c4cnc(N)nc4)cc3)C3CC3)no2)cn1 the remaining binding was 97% (FLT3; cell-free assay, competition with immobilised ligand; 1 µM).
The remaining binding of O=C(c1ccc(Nc2ncc(Cl)c(-c3cc4ccccc4s3)n2)cc1)N1CCC(N2CCCC2)CC1 is reported as 1.3% (FLT3 D835V; binding, competition with immobilised ligand; 1 µM).
N#Cc1ccccc1CSc1nnc2c(n1)[nH]c1ccccc12 has a remaining binding of 84% (FLT3; binding, competition with immobilised ligand; 10 µM).
CNC(=O)[C@@H]1CC[C@@H](n2c(-c3ccc4cnccc4c3)nc3ccc(C(=O)NCc4cccc(C(N)=O)c4)cc32)C1 gave a remaining binding of 100% (FLT3 R834Q; binding, competition with immobilised ligand; 1 µM).
For CC1CCCN1c1nccc(-c2cnn3ncccc23)n1 (stereo not drawn), the remaining binding was 100% (FLT3 autoinhibited; binding; 1 µM).
O=C(c1ccc(Nc2nccc(-c3cc4ccccc4s3)n2)cc1)N1CCC(N2CCCC2)CC1 has a remaining binding of 46% (FLT3 ITD; binding, competition with immobilised ligand; 1 µM).
For C=CC(=O)N1CCC(C(=O)NCC(=O)N2CCN(c3nc(-c4cnc(N)nc4C(F)F)nc(N4CCOCC4)n3)CC2)CC1, the remaining binding was 100% (Receptor-type tyrosine-protein kinase FLT3 (FLT3, Homo sapiens, UniProt P36888, D835H); binding, competition with immobilised ligand; 1 µM).
With CC1=C(C#N)C(c2ccc3c(c2)c(NC(=O)c2ccccc2C)nn3C)C(C#N)=C(C)N1 the remaining binding was 74% (FLT3 N841I; cell-free assay, competition with immobilised ligand; 1 µM).
O=C(NCCCN1CCOCC1)c1ccc(Nc2ncc(Cl)c(-c3ccc(Cl)s3)n2)cc1 gave a remaining binding of 2% (FLT3 K663Q; binding, competition with immobilised ligand; 1 µM).
For c1cncc(-c2cccc(Nc3nccc(NC4CCCCC4)n3)c2)c1, the remaining binding was 1.6% (FLT3 N841I; binding, competition with immobilised ligand; 10 µM).
CN1CCN(c2ccc(Nc3nccc(-c4ccccc4)n3)cc2C(F)(F)F)CC1 gave a remaining binding of 3.5% (FLT3 N841I; binding; 10 µM).
For O=C(NCCCN1CCOCC1)c1ccc(Nc2nccc(-c3cc4ccccc4s3)n2)cc1, the remaining binding was 35% (FLT3 K663Q; binding, competition with immobilised ligand; 1 µM).
With CN1CCN(c2ccc(Nc3nccc(-c4cccc([N+](=O)[O-])c4)n3)cc2C(F)(F)F)CC1 the remaining binding was 0% (FLT3 D835V; binding; 10 µM).
With O=C(c1ccc(Nc2ncc(Cl)c(-c3ccc(Cl)s3)n2)cc1)N1CCC(N2CCCC2)CC1 the remaining binding was 0.35% (FLT3 ITD; binding, competition with immobilised ligand; 1 µM).
CN(C)c1nccc(-c2cnc3ncccn23)n1 has a remaining binding of 100% (FLT3; binding; 1 µM).
With NS(=O)(=O)c1cc(NC(=O)C2(c3ccccc3Cl)CC2)ccc1Oc1cccc(Cl)c1 the remaining binding was 100% (FLT3 K663Q; cell-free assay, competition with immobilised ligand; 1 µM).
F[C@@H]1CCN(c2nccc(-c3cnn4ncccc34)n2)C1 has a remaining binding of 84% (FLT3 D835V; binding; 1 µM).
With O=C(NCC1CCOCC1)c1n[nH]cc1NC(=O)c1c(F)cccc1F the remaining binding was 92% (FLT3; binding, competition with immobilised ligand; 1 µM).
With N[C@@H]1CCN(c2nccc(-c3cnn4ncccc34)n2)C1 the remaining binding was 79% (FLT3 N841I; binding; 1 µM).
The remaining binding of O=C1CCc2cc(Nc3cc(OC4CCOCC4)c([N+](=O)[O-])cc3Cl)ccc2N1 is reported as 78% (FLT3 D835V/ITD; cell-free assay, competition with immobilised ligand; 1 µM).
